ChEMBL document CHEMBL1240366, “Blockade of X4-tropic HIV-1 cellular entry by GSK812397, a potent noncompetitive CXCR4 receptor antagonist” (Antimicrob Agents Chemother, 2010)
Calls of active or inactive are those of the source. The rule behind the calls is not given here.

Tests used:
[1] = test system: Human immunodeficiency virus 1; assay: Antiviral activity against HIV1 3B infected in human PBMC assessed as inhibition of viral replication after 7 days by scintillation counting; type: functional, organism-based; settings: Human immunodeficiency virus 1, 3B, 168 h
Method in brief: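 PHA/IL-2-stimulated donor PBMCs at 4 × 10^6 cells/ml in RPMI with 20% FCS and 10% IL-2. Cells were pre-incubated with compound for 1 h, then infected with HIV-1 IIIB pre-mixed with compound for 7 days at 37°C. Supernatant reverse transcriptase was measured with poly(rA)·oligo(dT) and [3H]dTTP for 2 h, captured on DE-81 filters, and counted.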

[2] = test system: Human immunodeficiency virus 1; assay: Antiviral activity against HIV1 3B infected in human HOS cells after 72 hrs by luminescence assay; type: functional, organism-based; settings: Human immunodeficiency virus 1, 3B
Method in brief: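 HOS cells express hCXCR4, hCCR5 and hCD4 plus an HIV-1 LTR-luciferase reporter. 6,000 cells/well were plated in DMEM with 2% FCS and grown overnight, then pre-incubated with compound for 1 h. Virus pre-mixed with compound was added, and cells were incubated 72 h at 37°C. Read-out was luciferase luminescence. IC50 from a four-parameter logistic fit.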

HOS = assay: Cytotoxicity against human HOS cells infected with HIV1 3B after 72 hrs by celltiter glow assay; type: cell-based
HEK293 = assay: Cytotoxicity against HEK293 cells after 24 hrs by MTS assay; type: cell-based; settings: Homo sapiens, HEK293, 24 h
Method in brief: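 Viability in the cell-cell fusion format (BacMam-transduced HEK-293 cells mixed with HOS cells). Compound was added to the cell mix, and viability was read after 24 h with MTS dye.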

[3] = test system: Human immunodeficiency virus 1; assay: Antiviral activity against HIV1 3B infected in human HOS cells after 72 hrs by luminescence assay in presence of 1 mg/ml alpha-acid glycoprotein; type: functional, organism-based; settings: Human immunodeficiency virus 1, 3B
[4] = test system: Human immunodeficiency virus 1; assay: Antiviral activity against HIV1 3B infected in human HOS cells after 72 hrs by luminescence assay in presence of alpha-acid glycoprotein and human serum albumin; type: functional, organism-based; settings: Human immunodeficiency virus 1, 3B
Method in brief: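 HOS LTR-luciferase viral assay (1 h compound pre-incubation, virus plus compound, 72 h, 37°C, luminescence) run with human serum albumin (45 mg/ml) with or without α-acid glycoprotein (1 mg/ml). Protein-free IC50 served as baseline for fold shift.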

[5] = target: C-X-C chemokine receptor type 4 (Homo sapiens) (UniProt P61073); assay: Inhibition of CXCR4-mediated chemotaxis in SDF1-stimulated human U937 cells treated 15 mins before SDF1 challenge measured after 2 hrs by luminescence assay relative to control; type: cell-based; settings: U-937
C-X-C chemokine receptor type 4 (Homo sapiens), sequence (P61073 whole entry): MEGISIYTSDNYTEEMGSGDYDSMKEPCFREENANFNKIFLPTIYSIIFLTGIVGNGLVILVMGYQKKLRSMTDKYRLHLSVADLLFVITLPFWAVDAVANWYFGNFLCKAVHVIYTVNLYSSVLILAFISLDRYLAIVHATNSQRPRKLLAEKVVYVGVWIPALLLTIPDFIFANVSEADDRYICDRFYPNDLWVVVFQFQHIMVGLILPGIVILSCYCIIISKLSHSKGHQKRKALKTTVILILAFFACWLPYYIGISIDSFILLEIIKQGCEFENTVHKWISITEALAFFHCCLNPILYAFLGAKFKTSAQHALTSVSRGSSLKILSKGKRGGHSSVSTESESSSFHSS
Method in brief: (§1)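 U937 cells (endogenous CXCR4) in RPMI with 2% FCS and 10 mM HEPES, 5 × 10^6 cells/ml, preincubated 15 min with compound, then placed above a 5.0 μm filter. The lower chamber held the same compound concentration plus SDF-1. Migration ran 2 h. Migrated cells were quantified by ATP luminescence. Viability was checked under identical conditions. For mode of action, SDF-1 concentration-response curves were run at increasing compound concentrations.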

[6] = target: C-X-C chemokine receptor type 4 (Homo sapiens) (UniProt P61073); assay: Noncompetitive inhibition of CXCR4-mediated chemotaxis in SDF1-stimulated human U937 cells treated 15 mins before SDF1 challenge measured after 2 hrs by luminescence assay; type: cell-based; settings: U-937; method in brief: as §1
Cytochrome P450 2C9 = Cytochrome P450 2C9 (Homo sapiens, UniProt P11712); assay: Inhibition of CYP2C9 up to 30 uM; type: ADME
Cytochrome P450 2C9, sequence (P11712 whole entry): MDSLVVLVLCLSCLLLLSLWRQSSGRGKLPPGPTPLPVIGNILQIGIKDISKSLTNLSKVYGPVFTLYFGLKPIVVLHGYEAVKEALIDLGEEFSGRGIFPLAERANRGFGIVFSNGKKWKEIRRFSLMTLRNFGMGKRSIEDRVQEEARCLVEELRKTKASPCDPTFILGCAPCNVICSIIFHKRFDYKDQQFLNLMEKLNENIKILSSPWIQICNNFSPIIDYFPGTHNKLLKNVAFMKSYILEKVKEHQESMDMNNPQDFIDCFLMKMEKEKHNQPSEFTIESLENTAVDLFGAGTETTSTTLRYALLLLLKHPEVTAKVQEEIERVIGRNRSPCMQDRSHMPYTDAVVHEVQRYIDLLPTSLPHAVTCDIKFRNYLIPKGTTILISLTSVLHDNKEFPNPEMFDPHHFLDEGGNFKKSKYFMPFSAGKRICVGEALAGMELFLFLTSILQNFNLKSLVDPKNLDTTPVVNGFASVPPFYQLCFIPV

[7] = Clearance in mouse at 1 mg/kg, iv administered as single dose after 24 hrs by liquid chromatography-mass spectroscopy; type: ADME, organism-based; set-up: dose 1 mg/kg, route intravenous; settings: in vivo
Method in brief: (§2)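 Single intravenous dose of 1 mg/kg. Plasma was sampled at serial times over 24 h and measured by LC-MS/MS. Clearance was derived by pharmacokinetic analysis.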

[8] = Clearance in rat at 1 mg/kg, iv administered as single dose after 24 hrs by liquid chromatography-mass spectroscopy; type: ADME, organism-based; set-up: dose 1 mg/kg, route intravenous; settings: in vivo; method in brief: as §2
[9] = Volume of distribution at steady state in rat at 1 mg/kg, iv administered as single dose after 24 hrs by liquid chromatography-mass spectroscopy; type: ADME, organism-based; set-up: dose 1 mg/kg, route intravenous; settings: in vivo, read-out: Vdss
[10] = Volume of distribution at steady state in monkey at 1 mg/kg, iv administered as single dose after 24 hrs by liquid chromatography-mass spectroscopy; type: ADME, organism-based, Macaca mulatta; set-up: dose 1 mg/kg, route intravenous; settings: rhesus monkey, in vivo, read-out: Vdss
[11] = Half life in mouse at 3 mg/kg, po administered as single dose by liquid chromatography-mass spectroscopy; type: ADME, organism-based; set-up: dose 3 mg/kg, route oral; settings: in vivo
[12] = Oral bioavailability in rat at 3 mg/kg administered as single dose after 24 hrs by liquid chromatography-mass spectroscopy; type: ADME, organism-based; settings: in vivo
[13] = Oral bioavailability in monkey at 3 mg/kg administered as single dose after 24 hrs by liquid chromatography-mass spectroscopy; type: ADME, organism-based, Macaca mulatta; settings: rhesus monkey, in vivo
[14] = target: Angiotensin-converting enzyme (Homo sapiens, UniProt P12821); assay: Inhibition of ACE
Angiotensin-converting enzyme, sequence (P12821 whole entry): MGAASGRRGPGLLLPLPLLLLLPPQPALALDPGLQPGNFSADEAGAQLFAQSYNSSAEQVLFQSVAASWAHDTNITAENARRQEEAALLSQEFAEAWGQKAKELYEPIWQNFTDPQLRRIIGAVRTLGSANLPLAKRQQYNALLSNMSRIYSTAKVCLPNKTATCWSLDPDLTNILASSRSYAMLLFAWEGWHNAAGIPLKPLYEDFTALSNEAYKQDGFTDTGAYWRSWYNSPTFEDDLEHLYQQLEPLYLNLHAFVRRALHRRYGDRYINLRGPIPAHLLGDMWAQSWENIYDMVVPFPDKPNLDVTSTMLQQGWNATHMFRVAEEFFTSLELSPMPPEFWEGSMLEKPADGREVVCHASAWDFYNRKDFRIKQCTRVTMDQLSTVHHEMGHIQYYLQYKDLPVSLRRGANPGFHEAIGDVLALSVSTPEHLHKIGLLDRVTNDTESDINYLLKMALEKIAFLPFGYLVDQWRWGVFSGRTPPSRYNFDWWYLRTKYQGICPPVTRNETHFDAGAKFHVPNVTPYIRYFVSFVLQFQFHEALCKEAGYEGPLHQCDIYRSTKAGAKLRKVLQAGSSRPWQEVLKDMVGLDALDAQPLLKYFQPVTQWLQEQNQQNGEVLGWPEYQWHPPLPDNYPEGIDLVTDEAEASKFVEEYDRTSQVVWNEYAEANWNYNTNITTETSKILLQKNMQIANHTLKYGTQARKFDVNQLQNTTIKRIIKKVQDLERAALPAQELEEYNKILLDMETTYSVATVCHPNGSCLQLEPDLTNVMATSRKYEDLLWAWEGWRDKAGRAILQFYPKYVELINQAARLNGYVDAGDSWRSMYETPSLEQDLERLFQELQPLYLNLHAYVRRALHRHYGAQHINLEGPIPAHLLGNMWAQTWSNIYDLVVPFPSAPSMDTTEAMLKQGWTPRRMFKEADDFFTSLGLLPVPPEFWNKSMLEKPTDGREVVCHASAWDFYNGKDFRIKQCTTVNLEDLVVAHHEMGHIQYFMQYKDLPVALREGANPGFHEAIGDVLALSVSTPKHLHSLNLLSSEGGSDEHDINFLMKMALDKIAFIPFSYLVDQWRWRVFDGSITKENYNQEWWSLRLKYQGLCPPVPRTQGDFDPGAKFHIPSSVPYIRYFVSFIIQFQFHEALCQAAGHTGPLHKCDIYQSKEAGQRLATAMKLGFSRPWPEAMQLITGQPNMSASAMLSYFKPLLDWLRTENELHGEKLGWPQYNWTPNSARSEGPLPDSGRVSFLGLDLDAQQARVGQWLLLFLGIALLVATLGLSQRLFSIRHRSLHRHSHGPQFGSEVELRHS

Cavia porcellus = organism: Cavia porcellus; assay: Inhibition of guinea pig ileum ACE at 30 uM; type: tissue-based
Method in brief: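 Isolated guinea pig ileum preparation; ACE inhibition measured as maximal inhibition at 30 μM.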

Cytochrome P450 2D6 = Cytochrome P450 2D6 (Homo sapiens, UniProt P10635); assay: Inhibition of CYP2D6 up to 30 uM; type: ADME
Cytochrome P450 2D6, sequence (P10635 whole entry): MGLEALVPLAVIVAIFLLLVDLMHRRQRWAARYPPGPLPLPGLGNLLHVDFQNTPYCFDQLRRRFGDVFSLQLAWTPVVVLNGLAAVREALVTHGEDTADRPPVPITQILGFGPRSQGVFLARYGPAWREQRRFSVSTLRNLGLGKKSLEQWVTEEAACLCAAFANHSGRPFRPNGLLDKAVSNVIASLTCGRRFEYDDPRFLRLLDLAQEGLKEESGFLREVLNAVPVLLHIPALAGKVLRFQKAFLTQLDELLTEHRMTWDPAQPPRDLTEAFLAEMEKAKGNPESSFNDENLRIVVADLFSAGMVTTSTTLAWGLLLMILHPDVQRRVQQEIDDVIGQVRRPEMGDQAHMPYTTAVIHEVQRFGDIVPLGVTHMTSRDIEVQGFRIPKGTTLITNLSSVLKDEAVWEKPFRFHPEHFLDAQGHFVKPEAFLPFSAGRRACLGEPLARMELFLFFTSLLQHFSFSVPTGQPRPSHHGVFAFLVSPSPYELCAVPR

[15] = test system: Human immunodeficiency virus 1; assay: Antiviral activity against HIV1 isolate 05-121782 assessed as inhibition of viral replication after 7 days by scintillation counting; type: functional, organism-based; settings: Human immunodeficiency virus 1, isolate 05-121782, 168 h
[16] = test system: Human immunodeficiency virus 1; assay: Antiviral activity against HIV1 isolate 05-121792 assessed as inhibition of viral replication after 7 days by scintillation counting; type: functional, organism-based; settings: Human immunodeficiency virus 1, isolate 05-121792, 168 h
[17] = test system: Human immunodeficiency virus 1; assay: Antiviral activity against HIV1 isolate 05-121797 assessed as inhibition of viral replication after 7 days by scintillation counting; type: functional, organism-based; settings: Human immunodeficiency virus 1, isolate 05-121797, 168 h
[18] = test system: Human immunodeficiency virus 1; assay: Antiviral activity against HIV1 isolate 05-121771 assessed as inhibition of viral replication after 7 days by scintillation counting; type: functional, organism-based; settings: Human immunodeficiency virus 1, isolate 05-121771, 168 h
[19] = test system: Human immunodeficiency virus 1; assay: Antiviral activity against HIV1 isolate 05-121772 assessed as inhibition of viral replication after 7 days by scintillation counting; type: functional, organism-based; settings: Human immunodeficiency virus 1, isolate 05-121772, 168 h
[20] = test system: Human immunodeficiency virus 1; assay: Antiviral activity against HIV1 isolate 05-121775 assessed as inhibition of viral replication after 7 days by scintillation counting; type: functional, organism-based; settings: Human immunodeficiency virus 1, isolate 05-121775, 168 h
[21] = test system: Human immunodeficiency virus 1; assay: Antiviral activity against HIV1 isolate 05-121779 assessed as inhibition of viral replication after 7 days by scintillation counting; type: functional, organism-based; settings: Human immunodeficiency virus 1, isolate 05-121779, 168 h
[22] = test system: Human immunodeficiency virus 1; assay: Antiviral activity against HIV1 isolate 05-121784 assessed as inhibition of viral replication after 7 days by scintillation counting; type: functional, organism-based; settings: Human immunodeficiency virus 1, isolate 05-121784, 168 h
[23] = test system: Human immunodeficiency virus 1; assay: Antiviral activity against HIV1 isolate 05-121785 assessed as inhibition of viral replication after 7 days by scintillation counting; type: functional, organism-based; settings: Human immunodeficiency virus 1, isolate 05-121785, 168 h
[24] = test system: Human immunodeficiency virus 1; assay: Antiviral activity against HIV1 isolate 05-121799 assessed as inhibition of viral replication after 7 days by scintillation counting; type: functional, organism-based; settings: Human immunodeficiency virus 1, isolate 05-121799, 168 h
PBMC = assay: Cytotoxicity against human PBMC infected with HIV1 3B after 96 hrs by celltiter glow assay

IC50 [1]: 4.6 nM
IC50 [2]: 1.5 nM
IC50 [3]: 2.87 nM
IC50 [4]: 3.14 nM
inhibition [5]: 109%
inhibition [6]: Active
inhibition (INH) (Cytochrome P450 2C9): Not Active
clearance [7]: 15.9 mL/min/kg
clearance [8]: 4.5 mL/min/kg
Vd [9]: 2.1 L/kg
Vd [10]: 5.9 L/kg
half-life [11]: 4.1 h
bioavailability [12]: 21%
bioavailability [13]: 17%
IC50 [14]: 193 nM
inhibition (INH) (Cytochrome P450 2D6): Not Active
IC50 [15]: 1 nM
IC50 [16]: 1 nM
IC50 [17]: 1 nM
IC50 [18]: 1 nM
IC50 [19]: 1 nM
IC50 [20]: 1 nM
IC50 [21]: 1 nM
IC50 [22]: 1 nM
IC50 [23]: 1 nM
IC50 [24]: 1 nM
Compound: CN1CCN(c2cccc3nc(CN(C)[C@H]4CCCc5cccnc54)c(CO)n23)CC1
IC50 (HOS): > 1000 nM
IC50 (HEK293): > 1000 nM
inhibition (Cavia porcellus): 26%
IC50 (PBMC): > 1000 nM
